Data as given in ChEMBL document CHEMBL1127406 (J Med Chem, 1994).

Experiments:
Mu-type opioid receptor = Mu-type opioid receptor (Cavia porcellus, UniProt P97266); assay: Binding affinity at mu opioid receptor in guinea pig brain by [3H]DAMGO displacement.
In short: (§1)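 Adult male guinea pig whole-brain membranes in 50 mM Tris-HCl pH 7.4, preincubated 25 °C 30 min to strip endogenous peptides. Buffer contains BSA and peptidase inhibitors. Tritiated ligand at 0.75 nM (delta), 1.0 nM (mu) or 1.5 nM (kappa). Ten concentrations over 800-fold range, in duplicate. Nonspecific binding with 10 µM naltrexone. Incubated 25 °C 3 h, filtered, counted; nonlinear least-squares fit.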

[1] = target: Kappa-type opioid receptor (Cavia porcellus, UniProt P41144); assay: Binding affinity at kappa opioid receptor in guinea pig brain by [3H]U-69593 displacement.
In short: as §1, with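 “inhibitors.” for “inhibitors. Tritiated ligand at 0.75 nM (delta), 1.0 nM (mu) or 1.5 nM (kappa).”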

Cavia porcellus = organism: Cavia porcellus; assay: Inhibition of electrically induced smooth muscle contraction in guinea pig ileum.; format: functional
In short: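 Longitudinal muscle-myenteric plexus strips from ileum of male Hartley guinea pigs (250-500 g), held in 37 °C oxygenated Krebs buffer, 1 g tension. Transmural stimulation at 0.1 Hz, 0.4-ms supramaximal pulses; no peptidase inhibitors. Cumulative agonist doses, 3 min each; % inhibition of contraction height. μ-selectivity checked with 1000 nM CTAP. IC50 from Hill-equation fit, mean of two to four tissues.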

Sequence of Mu-type opioid receptor (P97266 whole entry): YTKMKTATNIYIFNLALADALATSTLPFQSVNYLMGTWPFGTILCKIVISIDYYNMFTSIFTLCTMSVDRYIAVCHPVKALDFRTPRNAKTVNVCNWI
Sequence of Kappa-type opioid receptor (P41144 whole entry): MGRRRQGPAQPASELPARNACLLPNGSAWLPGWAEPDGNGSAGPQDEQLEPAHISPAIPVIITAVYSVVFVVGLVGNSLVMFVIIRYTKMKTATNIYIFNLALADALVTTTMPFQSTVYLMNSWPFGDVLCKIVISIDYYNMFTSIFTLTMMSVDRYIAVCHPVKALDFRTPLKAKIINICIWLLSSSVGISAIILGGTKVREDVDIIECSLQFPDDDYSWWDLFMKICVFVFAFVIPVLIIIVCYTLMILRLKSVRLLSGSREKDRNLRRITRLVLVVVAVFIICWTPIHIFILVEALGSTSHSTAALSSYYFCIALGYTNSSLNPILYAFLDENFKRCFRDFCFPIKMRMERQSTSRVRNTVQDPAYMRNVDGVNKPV

| Compound | IC50 (Mu-type opioid receptor) | IC50 [1] | IC50 (Cavia porcellus) |
| --- | --- | --- | --- |
| CC[C@H](C)[C@@H]1NC(=O)[C@H](CCCN=C(N)N)NC(=O)[C@H](CCCN=C(N)N)NC(=O)[C@H](NC(=O)[C@H](Cc2ccccc2)NC(=O)CNC(=O)CNC(=O)[C@@H](N)Cc2ccc(O)cc2)C(C)(C)SSC(C)(C)[C@@H](C(N)=O)NC(=O)[C@@H]2CCCN2C(=O)[C@H](CCCN=C(N)N)NC1=O | 224 nM | 26.1 nM | – |
| CC[C@H](C)[C@@H]1NC(=O)[C@H](CCCN=C(N)N)NC(=O)[C@H](CCCN=C(N)N)NC(=O)[C@@H](NC(=O)[C@H](Cc2ccccc2)NC(=O)CNC(=O)CNC(=O)[C@@H](N)Cc2ccc(O)cc2)CSSC(C)(C)[C@H](C(N)=O)NC(=O)[C@@H]2CCCN2C(=O)[C@H](CCCN=C(N)N)NC1=O | 17 nM | 1 nM | – |
| CC[C@H](C)[C@@H]1NC(=O)[C@H](CCCN=C(N)N)NC(=O)[C@H](CCCN=C(N)N)NC(=O)[C@H](NC(=O)[C@H](Cc2ccccc2)NC(=O)CNC(=O)CNC(=O)[C@@H](N)Cc2ccc(O)cc2)C(C)(C)SSC[C@@H](C(N)=O)NC(=O)[C@@H]2CCCN2C(=O)[C@H](CCCN=C(N)N)NC1=O | 87.1 nM | 87.1 nM | – |
| CC[C@H](C)[C@@H]1NC(=O)[C@H](CCCN=C(N)N)NC(=O)[C@H](CCCN=C(N)N)NC(=O)[C@H](NC(=O)[C@H](Cc2ccccc2)NC(=O)CNC(=O)CNC(=O)[C@@H](N)Cc2ccc(O)cc2)C(C)(C)SSC(C)(C)[C@H](C(N)=O)NC(=O)[C@@H]2CCCN2C(=O)[C@H](CCCN=C(N)N)NC1=O | 563 nM | 70.5 nM | – |
| CC[C@H](C)[C@H](NC(=O)[C@H](CCCN=C(N)N)NC(=O)[C@H](CCCN=C(N)N)NC(=O)[C@@H](CC(C)C)NC(=O)[C@H](Cc1ccccc1)NC(=O)CNC(=O)CNC(=O)[C@@H](N)Cc1ccc(O)cc1)C(=O)N[C@@H](CCCN=C(N)N)C(=O)N1CCC[C@H]1C(=O)N[C@@H](CCCCN)C(N)=O | – | – | 94 nM |
| CC[C@H](C)[C@@H]1NC(=O)[C@H](CCCN=C(N)N)NC(=O)[C@H](CCCN=C(N)N)NC(=O)[C@H](NC(=O)[C@H](Cc2ccccc2)NC(=O)CNC(=O)CNC(=O)[C@@H](N)Cc2ccc(O)cc2)C(C)(C)SSC[C@H](C(N)=O)NC(=O)[C@@H]2CCCN2C(=O)[C@H](CCCN=C(N)N)NC1=O | 51.1 nM | 18 nM | – |
| CC[C@H](C)[C@@H]1NC(=O)[C@H](CCCN=C(N)N)NC(=O)[C@H](CCCN=C(N)N)NC(=O)[C@H](NC(=O)[C@H](Cc2ccccc2)NC(=O)CNC(=O)CNC(=O)[C@@H](N)Cc2ccc(O)cc2)CSSC(C)(C)[C@H](C(N)=O)NC(=O)[C@@H]2CCCN2C(=O)[C@H](CCCN=C(N)N)NC1=O | 108 nM | 100 nM | – |
| CC[C@H](C)[C@H](NC(=O)[C@H](CCCN=C(N)N)NC(=O)[C@H](CCCN=C(N)N)NC(=O)[C@H](CC(C)C)NC(=O)[C@H](Cc1ccccc1)NC(=O)CNC(=O)CNC(=O)[C@@H](N)Cc1ccc(O)cc1)C(=O)N[C@@H](CCCN=C(N)N)C(=O)N1CCC[C@H]1C(=O)NC(CCCCN)C(N)=O (stereo in doubt) | 9.9 nM | – | 1.07 nM |
| CC[C@H](C)[C@H](NC(=O)[C@H](CCCN=C(N)N)NC(=O)[C@H](CCCN=C(N)N)NC(=O)C(CC(C)C)NC(=O)[C@H](Cc1ccccc1)NC(=O)CNC(=O)CNC(=O)[C@@H](N)Cc1ccc(O)cc1)C(=O)N[C@@H](CCCN=C(N)N)C(=O)N1CCC[C@H]1C(=O)N[C@H](CCCCN)C(N)=O (stereo in doubt) | 5.2 nM | – | 0.3 nM |
